Source: paper PMC4103641 (Bioscience and Microflora, 2011)
Marks after values point to notes of the source that are not given here. One block for each compound: values may come before it.

Tests used:
[1] = Metabolism of isoflavones by homogenate of germfree mouse small intestine; assay type: in vitro ADME; conditions: for Metabolized by incubation with germfree mouse small intestine (in words): 3 days anaerobically, both pH 5.0 and 7.4; for Glycoside detected after incubation against compound added / Aglycone detected after incubation against compound added: 3 days; for Hydrolysis by homogenate of germfree mouse small intestine (in words): without bacterial activity
Outline: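 Upper small intestine from 14-week-old male germfree BALB/cA mice, homogenised anaerobically in 9 volumes BHI broth at pH 7.4 or 5.0. Test compound added from 5 mmol/l DMSO stock. Flavone internal standard added, then 5 extractions with equal-volume butanol, redissolved in 50% ethanol. Reversed-phase ODS HPLC (30 °C, acetonitrile/water/acetic acid gradient) with 260 nm diode-array detection. Values are % detected versus added.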

human fecal suspension = experiment: Metabolism of isoflavones by human fecal suspensions; assay type: in vitro ADME; conditions: for 6HG detected after incubation / 6HGDG detected after incubation: substrate 6HGDG; for Tectorigenin detected after incubation: substrate Tectorigenin; for Genistein detected after incubation: substrate Genistein; for Daidzein detected after incubation: substrate Daidzein; for Glycitein detected after incubation: substrate Glycitein

SMILES: O=c1c(-c2ccc(O)cc2)coc2cc(O[C@@H]3O[C@H](CO)[C@@H](O)[C@H](O)[C@H]3O)cc(O)c12 [Genistin]
Metabolized by incubation with germfree mouse small intestine (in words) [1]: completely metabolized | Glycoside detected after incubation against compound added ([1]; pH 5.0): 0.0% | Glycoside detected after incubation against compound added ([1]; pH 7.4): 0.0% | Hydrolysis by homogenate of germfree mouse small intestine (in words) [1]: highly hydrolyzed

SMILES: COc1c(O)cc2occ(-c3ccc(O)cc3)c(=O)c2c1O [Tectorigenin, tectorigenin]
Detected intact after incubation ([1]; aglycone-form substrate): More than 95% | Substrate metabolized (in words) (human fecal suspension; 1 fecal sample): about half | Substrate metabolized (in words) (human fecal suspension; 8 of 10 fecal samples): metabolized completely | Metabolite detected (in words) (human fecal suspension; mixed human feces): no metabolite was detected | Substrate metabolized (in words) (human fecal suspension; mixed human feces): completely | Tectorigenin detected after incubation (human fecal suspension; Mix, mixture of 10 samples): 0.0% | Tectorigenin detected after incubation (human fecal suspension; fecal sample no. 1): 53.5% | Tectorigenin detected after incubation (human fecal suspension; fecal sample no. 2): 2.6% | Tectorigenin detected after incubation (human fecal suspension; fecal sample no. 3): 0.0% | Tectorigenin detected after incubation (human fecal suspension; fecal sample no. 4): 0.0% | Tectorigenin detected after incubation (human fecal suspension; fecal sample no. 5): 0.0% | Tectorigenin detected after incubation (human fecal suspension; fecal sample no. 6): 0.0% | Tectorigenin detected after incubation (human fecal suspension; fecal sample no. 7): 0.0% | Tectorigenin detected after incubation (human fecal suspension; fecal sample no. 8): 0.0% | Tectorigenin detected after incubation (human fecal suspension; fecal sample no. 9): 0.0% | Tectorigenin detected after incubation (human fecal suspension; fecal sample no. 10): 0.0%

SMILES: O=c1c(-c2ccc(O)cc2)coc2cc(O)cc(O)c12 [Genistein]
Detected intact after incubation ([1]; aglycone-form substrate): More than 95% | Detected as intact substrate (human fecal suspension; 1 sample): 70% | Substrate metabolized (human fecal suspension; 1 sample, incubation for 3 days): 94% | Found intact (human fecal suspension; 2 samples): more than 90% | Metabolites detected, including 6HG and equol (in words) (human fecal suspension; any incubates): No metabolites | Substrate metabolized (in words) (human fecal suspension; mixed human feces): completely | Genistein detected after incubation (human fecal suspension; Mix, mixture of 10 samples): 0.0% | Genistein detected after incubation (human fecal suspension; fecal sample no. 1): 70.9% | Genistein detected after incubation (human fecal suspension; fecal sample no. 2): 91.2% | Genistein detected after incubation (human fecal suspension; fecal sample no. 3): 99.0% | Genistein detected after incubation (human fecal suspension; fecal sample no. 4): 5.9% | Genistein detected after incubation (human fecal suspension; fecal sample no. 5): 0.0% | Genistein detected after incubation (human fecal suspension; fecal sample no. 6): 0.0% | Genistein detected after incubation (human fecal suspension; fecal sample no. 7): 0.0% | Genistein detected after incubation (human fecal suspension; fecal sample no. 8): 0.0% | Genistein detected after incubation (human fecal suspension; fecal sample no. 9): 0.0% | Genistein detected after incubation (human fecal suspension; fecal sample no. 10): 0.0%

SMILES: O=c1c(-c2ccc(O)cc2)coc2cc(O)ccc12 [Daidzein, daidzein]
Detected intact after incubation ([1]; aglycone-form substrate): More than 95% | Daidzein detected after incubation (human fecal suspension; Mix, mixture of 10 samples): 30.1% | Daidzein detected after incubation (human fecal suspension; fecal sample no. 1): 84.5% | Daidzein detected after incubation (human fecal suspension; fecal sample no. 2): 90.8% | Daidzein detected after incubation (human fecal suspension; fecal sample no. 3): 60.3% | Daidzein detected after incubation (human fecal suspension; fecal sample no. 4): 96.4% | Daidzein detected after incubation (human fecal suspension; fecal sample no. 5): 8.0% | Daidzein detected after incubation (human fecal suspension; fecal sample no. 6): 0.0% | Daidzein detected after incubation (human fecal suspension; fecal sample no. 7): 62.6% | Daidzein detected after incubation (human fecal suspension; fecal sample no. 8): 13.9% | Daidzein detected after incubation (human fecal suspension; fecal sample no. 9): 81.4% | Daidzein detected after incubation (human fecal suspension; fecal sample no. 10): 8.4%

SMILES: COc1cc2c(=O)c(-c3ccc(O)cc3)coc2cc1O [Glycitein, glycitein]
Substrate added that was resolved (in words) ([1]; aglycone-form substrate): about a half | Substrate metabolized (human fecal suspension; all fecal samples including the mixed sample): At least 75% | Glycitein detected after incubation (human fecal suspension; Mix, mixture of 10 samples): 8.0% | Glycitein detected after incubation (human fecal suspension; fecal sample no. 1): 24.6^a % | Glycitein detected after incubation (human fecal suspension; fecal sample no. 2): 17.5% | Glycitein detected after incubation (human fecal suspension; fecal sample no. 3): 2.7% | Glycitein detected after incubation (human fecal suspension; fecal sample no. 4): 10.7% | Glycitein detected after incubation (human fecal suspension; fecal sample no. 5): 7.1% | Glycitein detected after incubation (human fecal suspension; fecal sample no. 6): 0.0% | Glycitein detected after incubation (human fecal suspension; fecal sample no. 7): 12.2% | Glycitein detected after incubation (human fecal suspension; fecal sample no. 8): 3.2% | Glycitein detected after incubation (human fecal suspension; fecal sample no. 9): 0.0% | Glycitein detected after incubation (human fecal suspension; fecal sample no. 10): 5.6%

Now from value to compound:

Aglycone detected after incubation against compound added ([1]; pH 5.0): 0.0% | Glycoside detected after incubation against compound added ([1]; pH 5.0): 99.4% | Aglycone detected after incubation against compound added ([1]; pH 7.4): 0.0% | Glycoside detected after incubation against compound added ([1]; pH 7.4): 106.2^a % | Hydrolysis by homogenate of germfree mouse small intestine (in words) [1]: not hydrolyzed | Metabolism by human fecal bacteria (in words) (human fecal suspension; incubation for 3 days): completely metabolized | Metabolism by human fecal bacteria (in words) (human fecal suspension; incubation for 3 days, listed as 6-hydroxygenistein 6,7-di-O-glucoside): highly metabolized | 6HGDG metabolized to its aglycone, 6HG (human fecal suspension; six out of 10 samples): 9 to 56% | 6HG detected after incubation (human fecal suspension; Mix, mixture of 10 samples): 0.0% | 6HGDG detected after incubation (human fecal suspension; Mix, mixture of 10 samples): 0.0% | 6HG detected after incubation (human fecal suspension; fecal sample no. 1): 55.8% | 6HGDG detected after incubation (human fecal suspension; fecal sample no. 1): 0.0^a % | 6HG detected after incubation (human fecal suspension; fecal sample no. 2): 40.8% | 6HGDG detected after incubation (human fecal suspension; fecal sample no. 2): 0.0% | 6HG detected after incubation (human fecal suspension; fecal sample no. 3): 26.6% | 6HGDG detected after incubation (human fecal suspension; fecal sample no. 3): 0.0% | 6HG detected after incubation (human fecal suspension; fecal sample no. 4): 28.4% | 6HGDG detected after incubation (human fecal suspension; fecal sample no. 4): 0.0% | 6HG detected after incubation (human fecal suspension; fecal sample no. 5): 18.4% | 6HGDG detected after incubation (human fecal suspension; fecal sample no. 5): 0.0% | 6HG detected after incubation (human fecal suspension; fecal sample no. 6): 8.7% | 6HGDG detected after incubation (human fecal suspension; fecal sample no. 6): 0.0% | 6HG detected after incubation (human fecal suspension; fecal sample no. 7): 0.0% | 6HGDG detected after incubation (human fecal suspension; fecal sample no. 7): 0.0% | 6HG detected after incubation (human fecal suspension; fecal sample no. 8): 0.0% | 6HGDG detected after incubation (human fecal suspension; fecal sample no. 8): 0.0% | 6HG detected after incubation (human fecal suspension; fecal sample no. 9): 0.0% | 6HGDG detected after incubation (human fecal suspension; fecal sample no. 9): 0.0% | 6HG detected after incubation (human fecal suspension; fecal sample no. 10): 0.0% | 6HGDG detected after incubation (human fecal suspension; fecal sample no. 10): 0.0%
SMILES: O=c1c(-c2ccc(O)cc2)coc2cc(O[C@@H]3O[C@H](CO)[C@@H](O)[C@H](O)[C@H]3O)c(O[C@@H]3O[C@H](CO)[C@@H](O)[C@H](O)[C@H]3O)c(O)c12 [6HGDG, 6-hydroxygenistein 6,7-di-O-glucoside]

Glycitin metabolized detected as glycitein [1]: about 65% | Metabolized by incubation with germfree mouse small intestine (in words) [1]: completely metabolized | Aglycone detected after incubation against compound added ([1]; pH 5.0): 65.5% | Glycoside detected after incubation against compound added ([1]; pH 5.0): 0.0% | Aglycone detected after incubation against compound added ([1]; pH 7.4): 62.1% | Glycoside detected after incubation against compound added ([1]; pH 7.4): 0.0% | Hydrolysis by homogenate of germfree mouse small intestine (in words) [1]: highly hydrolyzed
SMILES: COc1cc2c(=O)c(-c3ccc(O)cc3)coc2cc1O[C@@H]1O[C@H](CO)[C@@H](O)[C@H](O)[C@H]1O [Glycitin, glycitin]

Metabolized by incubation with germfree mouse small intestine (in words) [1]: completely metabolized | Glycoside detected after incubation against compound added ([1]; pH 5.0): 0.0% | Glycoside detected after incubation against compound added ([1]; pH 7.4): 0.0% | Hydrolysis by homogenate of germfree mouse small intestine (in words) [1]: highly hydrolyzed
SMILES: COc1c(O[C@@H]2O[C@H](CO)[C@@H](O)[C@H](O)[C@H]2O)cc2occ(-c3ccc(O)cc3)c(=O)c2c1O [Tectoridin, tectoridin]

Substrate metabolized ([1]; pH 5.0): More than 95% | Aglycone detected after incubation against compound added ([1]; pH 5.0): 97.1% | Glycoside detected after incubation against compound added ([1]; pH 5.0): 4.9% | Substrate metabolized ([1]; pH 7.4): 40% | Aglycone detected after incubation against compound added ([1]; pH 7.4): 43.7% | Glycoside detected after incubation against compound added ([1]; pH 7.4): 60.7% | Hydrolysis by homogenate of germfree mouse small intestine (in words) [1]: highly hydrolyzed
SMILES: COc1c(O[C@@H]2O[C@H](CO[C@@H]3OC[C@@H](O)[C@H](O)[C@H]3O)[C@@H](O)[C@H](O)[C@H]2O)cc2occ(-c3ccc(O)cc3)c(=O)c2c1O [TGXG, Tectorigenin 7-O-xylosylglucoside]
